In assay [1] the test system is U-251. Nature of the assay: Cytotoxicity against human U251 cells assessed as colony formation at 10 uM treated for 48 hrs followed by washout measured after 2 weeks relative to control.
The subject of assay [2] is U-251. Nature of the assay: Cytotoxicity against human U251 cells assessed as reduction of cell viability at 10 uM after 48 hrs by MTT assay relative to control.
The test system of assay [3] is U-251. Nature of the assay: Induction of methuosis in human U251 cells assessed as induction of cellular vacuolization at 10 uM after 24 to 48 hrs by phase contrast microscopic analysis. The class given is functional, cell-based. In short, it runs like this: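 U251 glioblastoma cells in DMEM with 10% FBS at 37 °C under 5% CO2. Compound added in DMSO at 10 μM one day after plating; vehicle-only controls. Live cells examined by phase-contrast microscopy at 24 and 48 h for phase-lucent cytoplasmic vacuoles, with cell rounding and detachment taken as methuosis hallmarks.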

The test system of assay [4] is U-251. Nature of the assay: Cytotoxicity against human U251 cells assessed as inhibition of colony formation at 10 uM treated for 48 hrs followed by washout measured after 2 weeks relative to control. The class given is functional. In short, it runs like this:
(§1)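 U251 cells at 2,500 per 100 mm dish; one day after plating, compound added for 48 h (10 μM, or graded concentrations), then removed and cultures refed every 2 d. Colonies >50 cells counted at two weeks after methanol fixation and crystal violet staining; percent of DMSO control dishes, mean ± S.D. of three dishes.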

In assay [5] the test system is U-251. Nature of the assay: Induction of methuosis in human U251 cells assessed as induction of cellular vacuolization at 2.5 after 3 days by phase contrast microscopic analysis. The class given is functional, cell-based. In short, it runs like this:
(§2)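 One day after plating, U251 cells given 2.5 μM or 10 μM final compound or DMSO vehicle; live cells viewed by phase-contrast microscopy on three sequential days, without medium change or compound replenishment, for phase-lucent cytoplasmic vacuoles, rounding and detachment.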

In assay [6] the test system is U-251. Nature of the assay: Cytotoxicity against human U251 cells after 48 hrs by MTT assay. Conditions: U-251, 48 h.
Assay [7] concerns U-251. Nature of the assay: Induction of methuosis in human U251 cells assessed as induction of cellular vacuolization at 2.5 to 10 uM after 3 days by phase contrast microscopic analysis. It is filed as functional, cell-based.
Assay [8] deals with U-251. Nature of the assay: Cytotoxicity against human U251 cells assessed as inhibition of colony formation at 5 to 20 uM treated for 48 hrs followed by washout measured after 2 weeks relative to control. The class given is functional, cell-based. In short, it runs like this:
as §1

Assay [9] deals with U-251. Nature of the assay: Cytotoxicity against human U251 cells assessed as reduction of cell growth and viability at 2.5 to 10 uM after 3 days by cell counting.
For assay [10], the system named is U-251. Nature of the assay: Induction of methuosis in human temozolomide-resistant U251 cells assessed as induction of cellular vacuolization at 2.5 to 10 uM after 3 days by phase contrast microscopic analysis. It is filed as functional, cell-based.
In assay [11] the test system is U-251. Nature of the assay: Cytotoxicity against human temozolomide-resistant U251 cells assessed as reduction of cell viability at 2.5 to 10 uM after 48 hrs by colony formation assay.
The test system of assay [12] is U-251. Nature of the assay: Cytotoxicity against human U251 cells assessed as inhibition of colony formation at 2 to 10 uM treated for 48 hrs followed by washout measured after 2 weeks relative to control. It is filed as functional, cell-based. In short, it runs like this: as §1
For assay [13], the system named is U-251. Nature of the assay: Induction of methuosis in human U251 cells assessed as induction of cellular vacuolization at 2.5 uM after 1 to 2 days by phase contrast microscopic analysis. It is filed as functional, cell-based. In short, it runs like this: as §2

Each structure is given as a SMILES string. pIC50: −log10 of the molar value. Activity calls are given as the source filed them. The calls are words filed in the database; no cut-off is given here.

As to `COc1ccc2[nH]cc(/C=C/C(=O)c3ccncc3)c2c1`, in the assay with U-251 [1], the level, % of control at 10 µM is 2%. Further, the Activity with U-251 [2] is listed as 58%. The outcome with U-251 [3] was Active.

Regarding `COc1ccc2[nH]cc(/C=C/C(=O)c3cccnc3)c2c1`, in the assay on U-251 [1], the level, % of control at 10 µM was 99%. For the same molecule, in the assay with U-251 [2], the Activity is listed as 90%. Besides, in the assay with U-251 [3], the result was inactive.

`Cc1[nH]c2ccc(N=[N+]=[N-])cc2c1/C=C/C(=O)c1ccncc1`: in the assay on U-251 [4], the inhibition entry was “Active”.

Consider `Cc1ccc(C(=O)/C=C/c2c[nH]c3ccccc23)cc1`, for which, in the assay on U-251 [3], the result was inactive.

As to `Cc1[nH]c2ccccc2c1/C=C/C(=O)c1ccncc1`, the result in the assay with U-251 [5] was inactive. Moreover, in the assay with U-251 [6], the pIC50 was 5.32. Also, the result in the assay on U-251 [7], in the assay with U-251 [10], with U-251 [11], with U-251 [13] and with U-251 [3] was Active. In addition, the inhibition entry in the assay with U-251 [8], with U-251 [9] and with U-251 [12] was “Active” in each case. In addition, in the assay with U-251 [1], the level, % of control at 10 µM worked out at 8%. For the same molecule, the Activity in the assay with U-251 [2] was determined as 24%.

As for `COc1cc2c(/C=C/C(=O)c3ccncc3)c(C)[nH]c2cc1N=[N+]=[N-]`, in the assay with U-251 [4], the inhibition entry is “Active”.

Regarding `O=C(/C=C/c1c[nH]c2ccc(OCc3ccccc3)cc12)c1ccncc1`, the level, % of control at 10 µM in the assay on U-251 [1] came to 8%. Besides, in the assay on U-251 [2], the Activity was 56%. In addition, in the assay on U-251 [3], the result was Active.

As to `COC(=O)c1ccc(COc2ccc3[nH]c(C)c(/C=C/C(=O)c4ccncc4)c3c2)cc1`, the level, % of control at 10 µM in the assay with U-251 [1] came to 76%. In the assay on U-251 [2], the Activity is reported as 79%. Besides, the result with U-251 [3] was inactive.

Take `Cc1[nH]c2ccc(OCc3ccc(C(=O)O)cc3)cc2c1/C=C/C(=O)c1ccncc1`: the level, % of control at 10 µM in the assay on U-251 [1] is 71%. Moreover, in the assay on U-251 [2], the Activity was found to be 79%. Moreover, the outcome in the assay on U-251 [3] was inactive.

Turning to `COc1ccc(C(=O)/C=C/c2c[nH]c3ccc(Br)cc23)cc1`, the result in the assay with U-251 [3] was inactive.

As to `O=C(/C=C/c1c[nH]c2ccccc12)c1ccc(Cl)cc1`, the outcome in the assay on U-251 [3] was inactive.

`COc1ccc2[nH]cc(/C=C/C(=O)c3cnccn3)c2c1`: in the assay on U-251 [1], the level, % of control at 10 µM came out at 96%. For the same molecule, in the assay on U-251 [2], the Activity was found to be 88%. Moreover, the result in the assay on U-251 [3] was inactive.

In the case of `Oc1cccc(/N=C/c2c[nH]c3ccccc23)c1`, the outcome with U-251 [3] was inactive.

Consider `Cc1[nH]c2ccc(O)cc2c1/C=C/C(=O)c1ccncc1`, for which the level, % of control at 10 µM with U-251 [1] is 43%. In addition, in the assay with U-251 [2], the Activity was determined as 101%. In the assay on U-251 [3], the result was Active.

In the case of `O=C(/C=C/c1c[nH]c2ccccc12)c1ccccn1`, the level, % of control at 10 µM with U-251 [1] came out at 53%. Also, in the assay with U-251 [2], the Activity is 96%. The result with U-251 [3] was inactive.

For `O=C(/C=C/c1c[nH]c2ccccc12)c1ccccc1`, the level, % of control at 10 µM in the assay with U-251 [1] was 76%. Further, the Activity in the assay with U-251 [2] was determined as 109%. Moreover, in the assay with U-251 [3], the outcome was inactive.

`O=C(COc1ccccc1)c1c[nH]c2ccccc12`: the result in the assay on U-251 [3] was inactive.

`O=C(/C=C/c1c[nH]c2ccc(O)cc12)c1ccncc1`: the level, % of control at 10 µM with U-251 [1] came out at 72%. Further, the Activity in the assay on U-251 [2] was 107%. For the same molecule, the result in the assay on U-251 [3] was inactive.

As to `O=C(/C=C/c1c[nH]c2ccccc12)c1ccncc1`, in the assay on U-251 [1], the level, % of control at 10 µM was 22%. For the same molecule, the Activity with U-251 [2] is given as 58%. In addition, the outcome with U-251 [3] was Active.

As for `COc1ccc2c(c1)c(/C=C/C(=O)c1ccncc1)cn2C`, in the assay with U-251 [1], the level, % of control at 10 µM amounted to 52%. Moreover, the Activity with U-251 [2] is 73%. For the same molecule, the result in the assay on U-251 [3] was Active.

With `O=C(NCCc1c[nH]c2ccc(Cl)cc12)c1cccnc1`, the outcome in the assay with U-251 [3] was inactive.

For the molecule `O=C(/C=C/c1c[nH]c2ccccc12)c1cccnc1`, the level, % of control at 10 µM in the assay on U-251 [1] worked out at 71%. Moreover, the Activity with U-251 [2] is reported as 72%. Further, the outcome in the assay on U-251 [3] was inactive.
